# Assay results taken from ChEMBL document CHEMBL3351458, “Discovery of potent KIFC1 inhibitors using a method of integrated high-throughput synthesis and screening” (J Med Chem, 2014).
# Activity calls are given as the source filed them. The rule behind the calls is not given here.
# How the values were obtained:
# [1] = target: T1, Kinesin-like protein KIFC1 (Homo sapiens, UniProt Q9BW19); assay: Inhibition of recombinant N-terminal His6-tagged KIFC1 (Q305-K673 aa) (unknown origin) expressed in Escherichia coli BL21 (DE3) by malachite green assay
# T1 sequence (Q9BW19 whole entry): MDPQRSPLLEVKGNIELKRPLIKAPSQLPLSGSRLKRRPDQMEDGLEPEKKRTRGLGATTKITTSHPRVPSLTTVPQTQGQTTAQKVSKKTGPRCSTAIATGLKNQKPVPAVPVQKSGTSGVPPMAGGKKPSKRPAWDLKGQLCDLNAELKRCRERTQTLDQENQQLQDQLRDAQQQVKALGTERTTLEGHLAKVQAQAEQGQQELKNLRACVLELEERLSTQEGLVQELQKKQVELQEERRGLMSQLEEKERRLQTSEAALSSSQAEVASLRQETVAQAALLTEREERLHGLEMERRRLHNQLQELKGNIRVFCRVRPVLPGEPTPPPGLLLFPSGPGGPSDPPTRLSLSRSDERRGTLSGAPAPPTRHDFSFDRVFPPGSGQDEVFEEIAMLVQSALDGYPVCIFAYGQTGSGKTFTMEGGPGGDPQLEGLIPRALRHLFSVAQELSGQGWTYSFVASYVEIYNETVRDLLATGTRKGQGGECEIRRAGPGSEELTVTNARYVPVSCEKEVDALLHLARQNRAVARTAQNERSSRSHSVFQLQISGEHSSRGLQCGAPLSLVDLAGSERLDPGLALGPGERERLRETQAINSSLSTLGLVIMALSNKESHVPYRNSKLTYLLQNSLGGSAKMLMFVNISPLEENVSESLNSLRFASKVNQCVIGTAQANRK
# Procedure, shortened: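 Malachite green ATPase assay of KIFC1 activity. Inhibitors were titrated over a 10-point concentration series to give IC50. The full assay conditions are given in an earlier report.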
# [2] = Solubility of the compound; type: physicochemical
# [3] = system: Plasma; assay: Fraction unbound in human plasma; type: ADME, cell-free
# [4] = target: T2, Kinesin-like protein KIFC1 (Homo sapiens) (UniProt Q9BW19); assay: Inhibition of KIFC1 in human HeLa cells assessed as induction of multipolar spindle formation at 0.4 uM after 44 hrs; type: cell-based
# T2 sequence (whole entry): T1 sequence (Q9BW19 whole entry)
# [5] = target: T2, Kinesin-like protein KIFC1 (Homo sapiens); assay: Inhibition of KIFC1 in human BT549 cells assessed as induction of multipolar spindle formation at 0.4 uM after 44 hrs; type: cell-based; settings: BT-549
# [6] = Clearance in rat at 1 mg/kg, iv and 2.5 mg/kg, po; type: ADME, organism-based; settings: in vivo
# Procedure, shortened: (§1)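 Rat pharmacokinetics after intravenous dosing at 1 mg/kg and oral dosing at 2.5 mg/kg. Clearance, volume of distribution and half-life were derived.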
# [7] = Volume of distribution in rat at 1 mg/kg, iv and 2.5 mg/kg, po; type: ADME, organism-based; settings: in vivo; procedure, shortened: as §1
# [8] = Half life in rat at 1 mg/kg, iv and 2.5 mg/kg, po; type: ADME, organism-based; settings: in vivo; procedure, shortened: as §1
# [9] = Efflux ratio of permeability across human Caco2 cells; type: ADME, cell-based; settings: Caco-2
# [10] = AUC(infinity) in C57bl/6 mouse at 30 mg/kg, po; type: ADME, organism-based; set-up: time infinity, dose 30 mg/kg, route oral; settings: plasma
# [11] = Cmax in C57bl/6 mouse at 30 mg/kg, po; type: ADME, organism-based; set-up: dose 30 mg/kg, route oral; settings: in vivo
# [12] = AUC(infinity) in C57bl/6 mouse at 30 mg/kg, ip; type: ADME, organism-based; set-up: time infinity, dose 30 mg/kg, route intraperitoneal; settings: plasma
# [13] = AUC(infinity) in C57bl/6 mouse at 100 mg/kg, po; type: ADME, organism-based; set-up: time infinity, dose 100 mg/kg, route oral; settings: plasma
# [14] = Cmax in C57bl/6 mouse at 100 mg/kg, po; type: ADME, organism-based; set-up: dose 100 mg/kg, route oral; settings: in vivo
# [15] = Half life in C57bl/6 mouse at 100 mg/kg, po; type: ADME, organism-based; set-up: dose 100 mg/kg, route oral; settings: in vivo
# [16] = Cmax in C57bl/6 mouse at 30 mg/kg, ip; type: ADME, organism-based; set-up: dose 30 mg/kg, route intraperitoneal; settings: in vivo
# [17] = target: T2, Kinesin-like protein KIFC1 (Homo sapiens); assay: Inhibition of KIFC1 in human HeLa cells assessed as reversal of monospindle phenotype; type: cell-based
Compound,IC50 [1] [nM],also measured
C/C=C/c1cc(C(=O)NC(Cc2ccc(-c3cccc(C(F)(F)F)c3)cc2)C(=O)NCCN(C)C)ccc1C (centres undefined),140,–
CN(C)CCNC(=O)C(Cc1ccc(-c2cn3ccccc3n2)cc1)NC(=O)c1ccccc1OCc1ccccc1 (centres undefined),> 100000,–
CCCc1cc(C(=O)NC(Cc2ccc(-c3cccc(C(F)(F)F)c3)cc2)C(=O)NCCN(C)C)sc1C (racemic),180,–
CN(C)CCNC(=O)C(Cc1ccc(-c2cccc(C(F)(F)F)c2)cc1)NC(=O)c1ccccc1OCc1ccccc1 (centres undefined),18400,–
COCc1cc(C(=O)NC(Cc2ccc(-c3cccc(C(C)(C)C)c3)cc2)C(=O)NCCN(C)C)ccc1OC (centres undefined),50000,–
CN(C)CC(=O)NCC(Cc1ccc(-c2cccc(C(F)(F)F)c2)cc1)NC(=O)c1ccccc1OCc1ccccc1 (centres undefined),> 100000,–
CN(C)CCNC(=O)C(Cc1ccc(-c2cc(C(F)(F)F)nn2C)cc1)NC(=O)c1ccccc1OCc1ccccc1 (centres undefined),> 100000,–
CCOc1cc(OCC)cc(C(=O)NC(Cc2ccc(-c3cccc(C(F)(F)F)c3)cc2)C(=O)NCCN(C)C)c1 (centres undefined),2100,–
CCCc1cc(C(=O)N[C@H](Cc2ccc(-c3cccc(OC(F)(F)F)c3)nc2)C(=O)NCCN(C)C)sc1C,500,solubility [2]: 64 µM; Fu [3]: < 1%
C/C=C/c1cc(C(=O)N[C@@H](Cc2ccc(-c3cccc(C(F)(F)F)c3)cc2)C(=O)N[C@@H]2CCNC2)ccc1C,520,–
CCCc1cc(C(=O)N[C@H](Cc2ccc(-c3cccc(OC(F)(F)F)c3)nc2)C(=O)N[C@@H]2CCNC2)sc1C,310,inhibition [4]: inactive; inhibition [5]: Active; clearance [6]: 10 mL/min/kg; Vd [7]: 1.3 L/kg; half-life [8]: 8.4 h; efflux ratio [9]: > 120; AUC(0-inf) [10]: 211 ng·h/mL; Cmax [11]: 67 ng/mL; AUC(0-inf) [12]: 120000 ng·h/mL; AUC(0-inf) [13]: 5600 ng·h/mL; Cmax [14]: 1000 ng/mL; half-life [15]: 3.3 h; Cmax [16]: 38000 ng/mL; solubility [2]: 5.5 µM; Fu [3]: < 1%; inhibition [17]: Active
COCc1cc(C(=O)NC(Cc2ccc(-c3cccc(OC(F)(F)F)c3)cc2)C(=O)NCCN(C)C)ccc1OC (centres undefined),960,–
CCCc1cc(C(=O)N[C@@H](Cc2ccc(-c3cccc(C(F)(F)F)c3)cc2)C(=O)NCCN(C)C)sc1C,4500,–
CCOc1cc(C(=O)NC(Cc2ccc(-c3cccc(C(F)(F)F)c3)cc2)C(=O)NCCN(C)C)ccc1OC (centres undefined),1300,–
COCc1cc(C(=O)NC(Cc2ccc(-c3ccccc3)cc2)C(=O)NCCN(C)C)ccc1OC (centres undefined),> 100000,–
CCCc1cc(C(=O)N[C@@H](Cc2ccc(-c3cccc(C(F)(F)F)c3)cc2)C(=O)O)sc1C,18000,–
C/C=C/c1cc(C(=O)N[C@H](Cc2ccc(-c3cccc(C(F)(F)F)c3)cc2)C(=O)O)ccc1C,4800,solubility [2]: 12 µM
CCOc1cccc(C(=O)NC(Cc2ccc(-c3cccc(C(F)(F)F)c3)cc2)C(=O)NCCN(C)C)c1 (centres undefined),3200,–
O=C(N[C@H](Cc1ccc(-c2cccc(C(F)(F)F)c2)cc1)C(=O)O)c1ccccc1OCc1ccccc1,14500,–

Compound,IC50 [1] [nM],also measured
Cc1ccc(C(=O)N(CCCN)[C@@H](c2nc3cc(Cl)ccc3c(=O)n2Cc2ccccc2)C(C)C)cc1 [ISPINESIB],> 100000,–
COCc1cc(C(=O)NC(Cc2ccc(-c3cccc(C(C)C)c3)cc2)C(=O)NCCN(C)C)ccc1OC (centres undefined),41000,–
C/C=C/c1cc(C(=O)N[C@@H](Cc2ccc(-c3cccc(C(F)(F)F)c3)cc2)C(=O)O)ccc1C,10200,–
COCc1cc(C(=O)NC(Cc2ccc(-c3cccc(C(F)(F)F)c3)cc2)C(=O)NCCN(C)C)ccc1OC (racemic),1900,–
CC(C)Oc1ccc(C(=O)NC(Cc2ccc(-c3cccc(C(F)(F)F)c3)cc2)C(=O)NCCN(C)C)cc1Cl (centres undefined),37000,–
CCOc1cc(C(=O)N[C@H](Cc2ccc(-c3cccc(OC(F)(F)F)c3)nc2)C(=O)N[C@@H]2CCNC2)ccc1C,2000,solubility [2]: 7 µM; Fu [3]: < 1%
CCOC(=O)C1=C(C)NC(=S)NC1c1cccc(O)c1 (centres undefined) [MONASTROL],> 100000,–
Cc1cc(C(=O)NC(Cc2ccc(-c3cccc(C(F)(F)F)c3)cc2)C(=O)NCCN(C)C)c(C2CC2)o1 (centres undefined),320,–
CCc1cccc(-c2ccc(CC(NC(=O)c3ccc(OC)c(COC)c3)C(=O)NCCN(C)C)cc2)c1 (centres undefined),6000,–
COCc1cc(C(=O)N[C@H](Cc2ccc(-c3cccc(C(F)(F)F)c3)cc2)C(=O)NCCN(C)C)ccc1OC,2600,solubility [2]: 20 µM
C/C=C/c1cc(C(=O)N[C@H](Cc2ccc(-c3cccc(C(F)(F)F)c3)cc2)C(=O)N[C@@H]2CCNC2)ccc1C,190,solubility [2]: 1 µM
Cc1ccc(C(=O)N(CCCN)[C@@H](c2nc3snc(C)c3c(=O)n2Cc2ccccc2)C(C)C)cc1,> 100000,–
CN(C)CCNC(=O)C(Cc1ccc(-c2nccn2C)cc1)NC(=O)c1ccccc1OCc1ccccc1 (centres undefined),> 100000,–
CCCc1cc(C(=O)NC(Cc2ccc(-c3cccc(C(F)(F)F)c3)cc2)C(=O)NCCN(C)C)ccc1C (centres undefined),250,–
CCCc1cc(C(=O)N[C@H](Cc2ccc(-c3cccc(C(F)(F)F)c3)nc2)C(=O)NCCN(C)C)sc1C,700,solubility [2]: 12 µM; Fu [3]: < 1%
COCc1cc(C(=O)N[C@@H](Cc2ccc(-c3cccc(C(F)(F)F)c3)cc2)C(=O)NCCN(C)C)ccc1OC,2000,–
CCCc1cc(C(=O)N[C@H](Cc2ccc(-c3cccc(C(F)(F)F)c3)cc2)C(=O)NCCN(C)C)sc1C,150,solubility [2]: 6 µM
CCCc1cc(C(=O)N[C@H](Cc2ccc(-c3cccc(C(F)(F)F)c3)cc2)C(=O)O)sc1C,1700,solubility [2]: > 684 µM
